In general, IC50 refers to the midpoint of a concentration-inhibition curve.

The structures appear in SMILES notation.

These results are taken from article PMC6247954 (Cell, 2018).

Data set [1] concerns YB5 cells (silenced CMV-GFP). Put plainly: GFP reactivation in YB5 measured by flow cytometry. The class given is cell-based, human. Conditions: for GFP reactivation by GSK-3 inhibitors: YB5, multiple doses, single exposure for four days.
Another data set relates to CDK4. Particulars: read-out: IC50 for CDK4; ref Asghar et al., 2015; cited from earlier work.
A further data set deals with CDK1. Particulars: read-out: IC50 for CDK1; ref Asghar et al., 2015; cited from earlier work.
The test system of data set [2] is YB5 cells. In words: qPCR of hypermethylated silenced genes in YB5. Format: cell-based, human. Particulars: for reactivation of SYNE1 and MGMT: YB5, 24hr treatment, qPCR.
In the next data set the target is CDK9/CyclinT1 (Homo sapiens, UniProt P50750). Put plainly: Isotope kinase activity assay with recombinant CDK9/CyclinT1 and BRG1. The class given is biochemical. Particulars: 1μM inhibitor, 32γ-ATP. Put shortly:
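Recombinant active full-length CDK9/Cyclin T1 (1.2 μg) pre-incubated 15 min with or without 1μM test compound. Purified BRG1 (0.8 μg) then added, 1 hr at 30 °C in KAS buffer containing 5μCi/μl 32γ-ATP. Reaction stopped by heating at 65 °C for 5 min.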

In the next data set the test system is CDK9. Particulars: read-out: IC50 for CDK9; ref Asghar et al., 2015; cited from earlier work.
In the next data set the test system is ID8. In words: ID8-VEGF-Defensin syngeneic ovarian cancer mouse model. Format: in vivo. Put shortly:
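Female C57BL/6NHsd mice aged 7–8 weeks were injected i.p. with 2.5×10^5 ID8-VEGF-Defensin mouse ovarian cancer cells. From day 3, test compound (1 or 10 mg/kg) or vehicle (5% DMSO in PBS) was given i.p. every 3 days for the whole experiment. Groups were randomly assigned.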

In a further data set the test system is SW48. Put plainly: s.c. SW48 xenograft model in NSG mice. The class given is in vivo. The method, boiled down:
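2×10^6 SW48 cells injected s.c. into the flank of randomly assigned, gender-matched 8–10-week-old NSG mice. Once tumours were palpable, 20mg/kg test compound or vehicle given i.p. every other day, for 10 weeks. Tumour size measured by caliper (mean+SEM, Student's t-test); survival recorded in days.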

In data set [3] the test system is YB5 cells. Put plainly: Time-course RNA-seq in YB5. Particulars: after excluding genes downregulated at 2hr/4hr. The class given is cell-based, human.
Data set [4] relates to cancer cell lines vs normal lung fibroblast (IMR90). In words: Anti-proliferation assay. Format: cell-based, human. Conditions: four days after one-time exposure; 5μM HH1 or 0.1μM MC180295. The method, boiled down: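 Cells seeded in 96-well plates at 40% confluency. Medium refreshed next day, test compound added directly, then cultured two more days at 37°C. Drug-free medium on day four. Cells trypsinised on day 5, mixed 1:1 with trypan blue and counted on an automated counter. Each sample counted at least three times and averaged; triplicate wells per condition.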

For a further data set, the system named is YB5 and HCT116. In words: Soft agar colony formation assay. Particulars: single dose pre-exposure for four days. The class given is cell-based, human. The method, boiled down:
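Cells were pretreated with a range of test compound concentrations, kept in drug for two more days, and switched to drug-free medium the day before seeding (four days total). 1000 cells were plated in Noble agar with 2x medium (20% FBS, 2% penicillin/streptomycin). Plates were grown two weeks at 37°C, then stained with 0.005% crystal violet in 10% EtOH.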

A further data set deals with human T lymphocytes. Put plainly: Humanized PBMC NSG mice. Format: in vivo. Conditions: 10 mg/kg or 20 mg/kg for 14 days.
Data set [5] concerns pSer2 of RNAPII CTD (CDK9 target). Put plainly: Western Blot of CDK substrates after MC180295 treatment. The class given is cell-based. Conditions: 2hrs treatment. On the technique in general: In western blotting, separated proteins are transferred to a membrane and probed.
A further data set deals with CDK1/2 substrates. The data set is described as above. Conditions: 2hrs treatment. The class given is cell-based.
Another data set has as its target GSK-3β (Homo sapiens, UniProt P49841). Put plainly: Kinome screening of 250 kinases at 1μM. Format: biochemical. The method, boiled down: (§1)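 Kinase assays were run by a contract lab on a microfluidic mobility-shift platform. Each target kinase was incubated with fluorescently labelled substrate and test compound in a standardized reaction mixture.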
The subject of the next data set is HL60 cell line. Put plainly: HL60 differentiation. Conditions: single dose exposure for four days. Format: cell-based, human. The method, boiled down:
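HL60 cells received one dose 24 h after seeding, drug-free medium on day 3, and analysis on day 4. Cells were washed and stained with PI plus FITC-CD11b or isotype IgG, then read on a Guava flow cytometer. Positive controls were 1μM ATRA and 1.25% DMSO.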

The subject of another data set is YB5. Put plainly: Cell cycle analysis by propidium iodide staining. The class given is cell-based, human. Conditions: four days after single exposure. Put shortly:
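YB5 cells received a single drug dose 24 h after seeding, with drug-free medium replaced three days later. They were analysed four days after treatment by propidium iodide staining and FACSCalibur flow cytometry. Sub-G1 fraction was taken as the apoptotic proportion. N=3.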

The test system of the next data set is SW48-luc cells. Put plainly: i.p. SW48-luc model in NSG mice. Format: in vivo. Put shortly: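 SW48 cells transfected with ffluc2-eGFP, GFP-positive cells sorted one week later and expanded. Cells injected i.p. into male and female age- and gender-matched NSG mice. Once tumour burden was seen by bioluminescence, mice randomised to 5–20mg/kg test compound or solvent i.p. every other day (3 vehicle, 5 treated). Imaged 5 min after i.p. D-luciferin. Endpoint: natural death or ascites; survival by log-rank (Mantel-Cox).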

Another data set has as its system substrates of CDK4/6. In words: Western Blot of CDK substrates after MC180295 treatment. Format: cell-based. Conditions: 2hrs treatment.
Another data set has as its target GSK-3α (Homo sapiens, UniProt P49840). In words: Kinome screening of 250 kinases at 1μM. Format: biochemical. Put shortly: as §1
Data set [6] relates to GFP and GLDC expression in tumors. Put plainly: Pharmacodynamics study in NSG mice. Particulars: two-week every other day treatment, qPCR. The class given is in vivo. Put shortly:
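Six gender-matched 8–10-week-old NSG mice randomised to vehicle or drug. 2×10^6 cells injected into the flank. 20mg/kg test compound given i.p. every other day for two weeks, starting when tumours were palpable 9 days after engraftment. Tumours homogenised, total mRNA extracted, expression measured by qPCR; N=3, mean+SEM, Student's t-test.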

In another data set the test system is panel of 250 kinases. Put plainly: Kinome screening of 250 kinases at 1μM. Format: biochemical, human. Put shortly:
as §1

Sequence of CDK9/CyclinT1 (P50750 whole entry): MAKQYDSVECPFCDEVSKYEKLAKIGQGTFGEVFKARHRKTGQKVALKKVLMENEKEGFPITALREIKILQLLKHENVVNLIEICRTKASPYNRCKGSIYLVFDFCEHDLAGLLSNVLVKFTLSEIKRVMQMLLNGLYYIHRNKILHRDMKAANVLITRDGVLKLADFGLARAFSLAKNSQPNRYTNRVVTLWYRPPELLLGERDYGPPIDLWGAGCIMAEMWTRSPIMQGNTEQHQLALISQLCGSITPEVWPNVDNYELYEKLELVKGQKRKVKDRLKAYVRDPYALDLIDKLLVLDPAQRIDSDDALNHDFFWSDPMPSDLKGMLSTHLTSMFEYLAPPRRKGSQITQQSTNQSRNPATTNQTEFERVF
Sequence of CDK9/CyclinT1 (O60563 whole entry partner): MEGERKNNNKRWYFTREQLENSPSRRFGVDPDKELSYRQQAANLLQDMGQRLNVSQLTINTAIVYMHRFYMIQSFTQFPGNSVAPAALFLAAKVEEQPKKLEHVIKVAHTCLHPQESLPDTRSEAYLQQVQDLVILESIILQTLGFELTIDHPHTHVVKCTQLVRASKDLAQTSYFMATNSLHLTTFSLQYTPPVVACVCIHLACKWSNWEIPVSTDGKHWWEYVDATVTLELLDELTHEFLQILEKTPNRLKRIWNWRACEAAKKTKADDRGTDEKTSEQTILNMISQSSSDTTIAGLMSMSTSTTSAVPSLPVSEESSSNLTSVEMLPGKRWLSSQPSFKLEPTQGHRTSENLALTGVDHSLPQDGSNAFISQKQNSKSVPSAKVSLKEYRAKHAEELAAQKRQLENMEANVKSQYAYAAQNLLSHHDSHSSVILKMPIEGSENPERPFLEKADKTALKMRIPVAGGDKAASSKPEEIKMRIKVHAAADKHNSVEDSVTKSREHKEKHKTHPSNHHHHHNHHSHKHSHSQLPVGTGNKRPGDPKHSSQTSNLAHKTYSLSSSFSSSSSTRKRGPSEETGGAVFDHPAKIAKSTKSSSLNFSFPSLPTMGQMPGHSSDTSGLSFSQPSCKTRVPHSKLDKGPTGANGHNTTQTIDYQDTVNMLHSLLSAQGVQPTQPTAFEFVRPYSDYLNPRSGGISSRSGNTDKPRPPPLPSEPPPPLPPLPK
Sequence of GSK-3β (P49841 whole entry): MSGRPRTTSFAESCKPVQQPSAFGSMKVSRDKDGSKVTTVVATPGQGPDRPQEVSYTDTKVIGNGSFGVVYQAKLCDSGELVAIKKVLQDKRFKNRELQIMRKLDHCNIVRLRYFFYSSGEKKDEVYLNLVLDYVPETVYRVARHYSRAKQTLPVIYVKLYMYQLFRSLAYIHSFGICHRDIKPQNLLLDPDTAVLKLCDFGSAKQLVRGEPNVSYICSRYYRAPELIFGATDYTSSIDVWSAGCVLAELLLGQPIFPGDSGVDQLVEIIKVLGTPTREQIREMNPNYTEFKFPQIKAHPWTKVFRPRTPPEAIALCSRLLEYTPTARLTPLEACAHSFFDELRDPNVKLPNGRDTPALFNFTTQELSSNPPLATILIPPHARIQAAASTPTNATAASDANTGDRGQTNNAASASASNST
Sequence of GSK-3α (P49840 whole entry): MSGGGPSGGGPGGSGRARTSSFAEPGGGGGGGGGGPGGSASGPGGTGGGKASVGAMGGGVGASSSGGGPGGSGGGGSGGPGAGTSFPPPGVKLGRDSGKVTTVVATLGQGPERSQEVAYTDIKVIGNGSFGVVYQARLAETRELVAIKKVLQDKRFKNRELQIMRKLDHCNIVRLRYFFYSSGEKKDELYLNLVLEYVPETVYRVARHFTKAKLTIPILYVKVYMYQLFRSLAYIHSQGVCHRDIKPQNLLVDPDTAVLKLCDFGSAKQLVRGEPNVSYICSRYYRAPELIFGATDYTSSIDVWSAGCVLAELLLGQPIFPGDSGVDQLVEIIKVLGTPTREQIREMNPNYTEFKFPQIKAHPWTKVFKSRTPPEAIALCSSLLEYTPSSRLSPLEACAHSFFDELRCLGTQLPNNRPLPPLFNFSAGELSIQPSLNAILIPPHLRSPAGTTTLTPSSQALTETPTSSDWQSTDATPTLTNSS

Turning to `Cc1c[nH]c(-c2cnc(NCCNc3ccc(C#N)cn3)nc2-c2ccc(Cl)cc2Cl)n1` [CHR99021], the “GFP reactivation by GSK-3 inhibitors” value in data set [1] is recorded as “no GFP reactivation”.

With `CN1CC[C@H](c2c(O)cc(O)c3c(=O)cc(-c4ccccc4Cl)oc23)[C@H](O)C1` [flavopiridol], the IC50 in the data set on CDK4 was […]; in the data set on CDK1 it was […]; with CDK9, […]. For the same molecule, the “reactivation of SYNE1 and MGMT” value in the data set with YB5 cells [2] was “led to gene reactivation”. For the same molecule, the “phosphorylation of RNA-Pol-ll CTD, BRG1 and CDK9 by CDK9” value on CDK9/CyclinT1 is given as “unphosphorylated after CDK9 inhibition”.

Turning to `O=C(/C=C/N1C[C@H]2C[C@@H]1CN2c1ccccn1)c1ccccc1O` [PFI-3], the “effect on GFP activation by CDK9 inhibitors” value in data set [1] (YB5, 72hr daily pretreatment followed by 24hr co-treatment with HH1 or iCDK9) is “inhibited GFP activation by CDK9 inhibitors in a dose-dependent manner”.

For the molecule `CC(C)(C)c1cnc(CSc2cnc(NC(=O)C3CCNCC3)s2)o1` [SNS-032], in the data set on ID8 (10mg/kg), the survival entry is reported as “extended survival” and the “tumor burden (ascites fluid)” value is recorded as “reduced tumor burden”. In addition, in the data set on ID8 (flow cytometry of ascites), the “activated dendritic cells (CD80/CD86+ and CD11c/MHCII+) in the tumor microenvironment” value is “increased populations of activated dendritic cells”; the “immune cells (CD45+) and T cells (CD3+) in the tumor microenvironment” value was “increased populations of immune cells (CD45+) and T cells (CD3+)”. Besides, the tumor growth entry in the data set on SW48 (20mg/kg qod) is recorded as “tumors grew slower”.

Take `Nc1ncn([C@H]2C[C@H](O)[C@@H](CO)O2)c(=O)n1` [DAC, decitabine]: in the data set with YB5 cells [3], the “silenced genes (RPKM < 0.31) up” value amounted to 1238 genes. Also, in the data set on YB5 cells [2] (YB5, daily 100nM, for most genes), the “time to reactivation of hypermethylated genes” value is recorded as “at least 24 hrs”.

Take `Nc1nc(N[C@H]2CC3CCC2C3)sc1C(=O)c1ccccc1[N+](=O)[O-]` (stereo partly drawn) [MC180295, (4-amino-2-(((2S)-bicyclo[2.2.1]heptan-2-yl)amino)thiazol-5-yl)(2-nitrophenyl)methanone]: in [4], the “reduction of proliferation, cancer cells compared to IMR90” value is “more effective in reducing proliferation of cancer cells”. Moreover, the “reduction of colony formation in soft agar” value in the data set on YB5 and HCT116 was 30–80%. In the data set on human T lymphocytes, the “killing of human T lymphocytes in vivo” value was “did not kill human T lymphocytes”; the “ratio of CD4 and CD8 T cells in vivo” value is “did not affect the ratio of CD4 and CD8 T cells”. For the same molecule, the “dephosphorylation of Ser2 (pSer2)” value in data set [5] is on record as “dephosphorylated at nanomolar doses”. Moreover, in the data set with CDK1/2 substrates, the “effect on CDK1/2 substrates” value was “not affected at all”. Besides, the “inhibition of GSK-3β” value against GSK-3β was “inhibited”. In addition, the “induction of differentiation marker CD11b” value with HL60 cell line is given as “significant induction”. Besides, at CDK9/CyclinT1, the “phosphorylation of RNA-Pol-ll CTD, BRG1 and CDK9 by CDK9” value is “unphosphorylated after CDK9 inhibition”. In the data set with YB5, the cell cycle arrest result was “no cell cycle arrest” and the sub-G1 subpopulation entry is listed as “an increase in the sub-G1 subpopulation”. For the same molecule, the body weights entry in the data set with SW48-luc cells (every other day treatment) was “did not affect body weights”. Further, in the data set with SW48-luc cells (i.p. every other day, log-rank test), the “survival of the mice” value is on record as “significantly extend survival”. For the same molecule, the “effect on substrates of CDK4/6” value with substrates of CDK4/6 is on record as “only affected at substantially higher doses”. At GSK-3α, the “inhibition of GSK-3α” value was “inhibited”. For the same molecule, the “GFP+ cells” value in data set [1] (YB5, 500nM, four days after single dose) is reported as ~ 60%. In data set [1] (YB5, four days after single dose), the “concentration active for GFP reactivation” value came out at 50 nM. For the same molecule, the “reactivation of GFP and GLDC in tumors” value in data set [6] was “reactivated GFP and GLDC in a dose dependent manner”. In addition, the “selectivity within the human kinome” value with panel of 250 kinases is listed as “highly selective against CDKs”. Also, in the data set on SW48 (20mg/kg i.p. qod), the mouse survival entry is “improved mouse survival”. Further, in the data set on SW48 (20mg/kg qod), the “toxicity as measured by body weight” value was “without causing overt toxicity” and the tumor growth result is “tumors grew slower”.

Take `NC1CCC(Nc2cc(-c3cccc(NCc4cccc(F)c4)n3)c(Cl)cn2)CC1` (centres unmarked) [iCDK9]: the “reactivation of SYNE1 and MGMT” value with YB5 cells [2] was “led to gene reactivation”.

On to `[Cl-].[Li+]` [LiCl], for which the “GFP reactivation by GSK-3 inhibitors” value in data set [1] is “no GFP reactivation”.
